The results in this text go back to paper PMC11319934 (PNAS Nexus, 2024).

For experiment [1], the system named is A. thaliana seedlings (Col-0). As to the kind of experiment: Secondary metabolite quantification in A. thaliana. It is filed as in vivo, Arabidopsis thaliana. The conditions noted are these: Col-0 seedlings, 4 (10 µM) with MeJA (50 µM), 4 days, n = 4, LC/MS. Summed up: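 7-day-old Col-0 seedlings treated 4 days with MeJA (50 µM) ± test compound (10 µM). Glucobrassicin (i-3ym) and p-coumaroyl agmatine accumulation quantified (n = 4). Experiment repeated three times; one-way ANOVA/Tukey's HSD, P < 0.01.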

The target of experiment [2] is T1, His-MYC3-FLAG (His6-SUMO-MYC3(44–238)-FLAG) (Arabidopsis thaliana, UniProt Q9FIP9).
T1 sequence (Q9FIP9 44-238): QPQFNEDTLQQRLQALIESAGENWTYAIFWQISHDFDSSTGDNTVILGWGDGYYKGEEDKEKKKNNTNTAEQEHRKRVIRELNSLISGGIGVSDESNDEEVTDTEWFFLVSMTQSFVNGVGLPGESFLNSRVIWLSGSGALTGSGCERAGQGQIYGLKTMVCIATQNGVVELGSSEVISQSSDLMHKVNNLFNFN
Description: Fluorescence anisotropy. It is filed as binding. Background: Fluorescence polarisation rises when a labelled molecule tumbles more slowly, as on binding a larger partner.

For experiment [3], the system named is M. polymorpha gemmalings (Tak-1). As to the kind of experiment: Growth. Format: in vivo, Marchantia polymorpha. The conditions noted are these: Tak-1 gemmalings, 4 (10 µM) with OPDA (50 µM), n = 24. In a few lines: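 Tak-1 gemmalings grown 2 weeks on half-strength Gamborg's B5 with 1% agar, containing OPDA (50 µM) ± test compound (10 µM). Continuous light 50–60 µmol m-2 s-1, 22°C. Plant area measured in mm2 (n = 24). Experiment repeated three times; one-way ANOVA/Tukey's HSD, P < 0.01.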

In experiment [4] the test system is A. thaliana seedlings (Col-0). As to the kind of experiment: Root growth of A. thaliana seedlings with MeJA. It is filed as in vivo, Arabidopsis thaliana. The conditions noted are these: Col-0 seedlings, co-treatment 4 (10 µM) with MeJA (50 µM), n = 15. In a few lines: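 Surface-sterilized Col-0 seeds stratified 2–3 days at 4°C. Grown on half-strength MS plates (2% sucrose, 0.4% gellan gum) with MeJA (50 µM) ± test compound (10 µM), under 16 h light (75 µmol m-2 s-1)/8 h dark at 22°C. Whole-seedling root length measured (n = 15). Repeated three times; one-way ANOVA/Tukey's HSD, P < 0.01.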

Experiment [5] has as its target T2, biotin-MED25^CMIDM/His-MYC3-FLAG complex (Arabidopsis thaliana, UniProt Q9FIP9).
T2 sequence (Q9FIP9 44-238): T1 sequence (Q9FIP9 44-238)
Description: AlphaLISA inhibitory assay MED25CMIDM/MYC3. Format: biochemical. In a few lines: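 Competition AlphaLISA: biotin-MED25CMIDM (150 nM) with His-MYC3-FLAG (50 nM). TMR-conjugated test peptides titrated 0–3 µM to generate inhibition curves. Run in triplicate; mean and SD reported.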
(Bead proximity is the source of the signal in Alpha formats.)

Experiment [6] has as its target T3, His-EIN3-FLAG (His6-SUMO-EIN3(200–500)-FLAG) (Arabidopsis thaliana, UniProt O24606).
T3 sequence (O24606 200-500): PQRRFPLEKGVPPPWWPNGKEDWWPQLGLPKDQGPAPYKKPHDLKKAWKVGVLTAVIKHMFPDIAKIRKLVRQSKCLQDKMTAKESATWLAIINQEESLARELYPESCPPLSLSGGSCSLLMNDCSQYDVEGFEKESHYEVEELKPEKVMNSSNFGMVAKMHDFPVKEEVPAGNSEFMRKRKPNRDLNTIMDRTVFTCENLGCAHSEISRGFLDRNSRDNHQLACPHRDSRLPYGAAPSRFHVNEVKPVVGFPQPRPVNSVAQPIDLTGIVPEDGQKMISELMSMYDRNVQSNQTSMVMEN
Description: Fluorescence anisotropy. It is filed as binding. In a few lines: (§1)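 FA titration at 25°C in 20 mM Tris-HCl pH 8.0, 200 mM NaCl, 10% glycerol, 10% cOmplete EDTA-free, with 2-mercaptoethanol (EIN3/EIL1 family). Protein added dropwise to 100 nM TMR-labelled peptide; His-EIN3-FLAG titrated 0–2 µM. Anisotropy read at ex/em 543/573.5 nm. Each point is the average of three independent measurements. Apparent Kd obtained by nonlinear curve fitting.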

The target of another experiment is T4, His-EIL1-FLAG (Arabidopsis thaliana, UniProt Q9SLH0).
T4 sequence (Q9SLH0 201-501): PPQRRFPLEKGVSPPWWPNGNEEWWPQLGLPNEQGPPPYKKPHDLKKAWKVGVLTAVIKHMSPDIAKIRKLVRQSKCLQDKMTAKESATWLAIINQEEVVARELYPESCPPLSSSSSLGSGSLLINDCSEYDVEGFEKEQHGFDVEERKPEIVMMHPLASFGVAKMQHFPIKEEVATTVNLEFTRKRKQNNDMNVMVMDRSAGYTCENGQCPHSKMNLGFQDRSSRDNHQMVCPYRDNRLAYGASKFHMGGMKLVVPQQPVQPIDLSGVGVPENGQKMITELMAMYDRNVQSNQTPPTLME
As to the kind of experiment: Fluorescence anisotropy. Format: binding. Summed up:
as §1

For experiment [7], the system named is JA-responsive marker genes in Arabidopsis seedlings. Description: RT-qPCR of JA-responsive marker genes in A. thaliana. It is filed as in vivo, Arabidopsis thaliana. Summed up:
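Col-0 or mutant (e.g. myc234) seedlings grown at 22°C, 16 h light/8 h dark. At 7 days, treated in half-strength MS liquid medium with MeJA (50 µM) and/or test compound (10 µM). Exposure 2 h for AOS, OPR3, MYC2, ORA59 and 8 h for VSP2, PDF1.2, ACT. Total RNA extracted; oligo-dT-primed cDNA; RT-qPCR (n = 4). One-way ANOVA/Tukey's HSD.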
In general terms: In qPCR the cycle at which signal appears reflects the starting amount.

Experiment [8] concerns His-MpMYC-Y-FLAG (MpMYC-Y(102-299)). Description: Fluorescence anisotropy. Format: binding, Marchantia polymorpha. The conditions noted are these: ratio of Kd of 1 to Kd of the peptide. Summed up:
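FA titration of 100 nM TMR-labelled peptide with His-MpMYC-Y-FLAG (0–2 µM), added dropwise. Conditions: 25°C, 20 mM Tris-HCl pH 8.0, 200 mM NaCl, 10% glycerol, 10% cOmplete EDTA-free, no 2-mercaptoethanol (MYC family). Read at ex/em 543/573.5 nm, triplicate points. Apparent Kd from nonlinear fitting; values compared as Kd ratios.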

Experiment [9] deals with OPDA-responsive marker genes in Marchantia gemmalings. As to the kind of experiment: RT-qPCR of OPDA-responsive marker genes in M. polymorpha. The conditions noted are these: 4 (10 µM) with OPDA (50 µM), 6 h. Format: in vivo, Marchantia polymorpha.

Molecules are shown by their SMILES. Bridge positions count the residues as written; N and C are the ends. Square brackets hold non-standard residues; d marks the D form. Peptide text beside a SMILES is read from it. * marks the point of attachment. X1 = CN(C)c1ccc2c(-c3ccc(C(=O)*)cc3C(=O)[O-])c3ccc(=[N+](C)C)cc-3oc2c1; R5 = C=CCCC[C@@](C)(N)C(=O)O; S5 = C=CCCC[C@](C)(N)C(=O)O

As usually defined, the Kd is a measure of binding affinity in units of concentration. A low value points to a tighter complex. The term Ki denotes the equilibrium dissociation constant of an inhibitor or competing ligand from its target. Lower therefore signals tighter binding. `CC[C@H](C)[C@H](NC(=O)[C@H](CCCCN)NC(=O)[C@H](CO)NC(=O)[C@@H](NC(=O)[C@]1(C)CCCC=CCCC[C@](C)(NC(=O)[C@H](CCCNC(=N)N)NC(=O)[C@H](Cc2ccccc2)NC(=O)[C@H](CO)NC(=O)[C@H](CCCNC(=N)N)NC(=O)[C@H](CCCNC(=N)N)NC(=O)[C@H](CCCNC(=N)N)NC(=O)[C@H](CC(=O)O)NC(=O)[C@H](CC(C)C)NC(=O)[C@H](Cc2ccccc2)NC(=O)[C@H](CCCCN)NC(=O)[C@H](CCC(N)=O)NC(=O)[C@H](Cc2ccccc2)NC(=O)c2ccc(-c3c4ccc(=[N+](C)C)cc-4oc4cc(N(C)C)ccc34)c(C(=O)[O-])c2)C(=O)N[C@@H]([C@@H](C)CC)C(=O)N[C@@H](CCC(N)=O)C(=O)NCC(=O)N1)[C@@H](C)CC)C(=O)N[C@@H](CC(=O)O)C(=O)N1CCC[C@H]1C(=O)N[C@@H](CCC(=O)O)C(=O)N[C@]1(C)CCCC=CCCC[C@@](C)(C(=O)N[C@@H](CC(C)C)C(=O)N[C@@H](CC(C)C)C(=O)N[C@@H](C)C(=O)N[C@@H](CO)C(=O)N[C@H](C(=O)O)[C@@H](C)O)NC(=O)[C@H](CCCCN)NC(=O)[C@H]([C@@H](C)CC)NC1=O` [compound 4] (X1-FQKFLDRRRSFR[S5]IQG[S5]ISKIDPE[R5]IK[S5]LLAST-OH; staple 13-17, 25-28): the “MeJA-triggered accumulation of p-coumaroyl agmatine (CouAgm) compared to MeJA alone” value in experiment [1] is “significantly enhanced”. The “MeJA-triggered glucosinolate (glucobrassicin, i-3ym) accumulation” value in experiment [1] is given as “significantly suppressed”. Further, the values for the Kd (in [2]; in experiment [6]; on His-EIL1-FLAG) were 5 nM, 105 nM and 116 nM, respectively. For the same compound, in [2] (ratio of Kd of 1 to Kd of the peptide), the “fold lower Kd with His-MYC3-FLAG than that of 1” value is given as 42 fold. The “effect on OPDA growth inhibitory effects (plant area)” value in experiment [3] is reported as “partially suppressed”. The “effect on MeJA growth inhibitory effects (root length)” value in [4] is “partially suppressed”. Further, affinity in [5] was put at a Ki of 71 nM. The “marker gene expression, peptide alone” value in experiment [7] (7-day-old Col-0, 4 (10 µM) alone without MeJA, 2 or 8 h) is listed as “almost no effects”. Moreover, the “expression of ORA59 and ACT (EIN3/EIL1-marker genes)” value in [7] (7-day-old Col-0, 4 (10 µM) with MeJA (50 µM), 2 or 8 h) was “activated”. In addition, in experiment [7] (7-day-old Col-0, 4 (10 µM) with MeJA (50 µM), 2 or 8 h, n = 3 or 4), the “MeJA-induced expression of MYC-mediated marker genes (VSP2, AOS, OPR3, MYC2)” value is given as “significantly suppressed”. Further, the “expression of PDF1.2 (EIN3/EIL1-mediated marker gene) compared with MeJA alone” value in experiment [7] (7-day-old Col-0, 4 (10 µM) with MeJA (50 µM), 8 h) is reported as “strongly activated”. For the same compound, the “expression pattern of VSP2 and PDF1.2 on myc234 compared to MeJA alone” value in [7] (MYC triple mutant myc234, 4 (10 µM) with MeJA (50 µM), 8 h, n = 4) is reported as “did not significantly change”. Also, the “expression pattern of VSP2 and PDF1.2 on ein2-1 compared to MeJA alone” value in experiment [7] (ein2-1 mutant, 4 (10 µM) with MeJA (50 µM), 8 h, n = 3 or 4) is “did not significantly change”. The “fold lower Kd with MpMYC-Y than 1” value in experiment [8] is 46 fold. The “bioactivity on marker gene expression in MpMYC-Y knockout mutant mpmycy” value in [9] is recorded as “completely abolished”.
